ChEMBL document CHEMBL1132636, “Phthalein derivatives as a new tool for selectivity in thymidylate synthase inhibition” (J Med Chem, 1999)
Values after ≈ are worked out from the molar mass of the structure shown.

Columns and labels:
[1] = system: Streptococcus; test: In vitro minimum concentration for germicidal effect on Streptococcus.; format: functional
[2] = system: Streptococcus; test: In vitro inhibition of Streptococcus growth.; format: functional
Summary of the method: (§1)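 Bacterial clinical isolates (S. aureus, group D Streptococcus) grown in nutrient broth pH 7.2, inoculum 10³ cells/tube, with serial dilutions of compound from a DMSO stock.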

[3] = system: Staphylococcus aureus; test: In vitro evaluation for minimum germicidal effect on Staphylococcus aureus was determined; format: functional
[4] = system: Staphylococcus aureus; test: In vitro inhibition of Staphylococcus aureus growth.; format: functional; summary of the method: as §1
[5] = Ratio of cytotoxic concentration to that of minimum inhibitory concentration against Streptococcus (CC50/MIC50).; format: functional
[6] = system: Cryptococcus neoformans; test: In vitro inhibition of Cryptococcus neoformans growth.; format: functional
Summary of the method: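 Cr. neoformans in Sabouraud dextrose broth pH 5.7, 10³ blastospores or CFU/tube, serial compound dilutions, 37 °C, read after 5 days. MIC is the lowest concentration with no macroscopic growth. MGC is taken by subculturing negative tubes onto drug-free Sabouraud agar.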

[7] = system: MT4; test: In vitro cytotoxicity against mock infected MT-4 cells.; format: functional; conditions: Homo sapiens
Summary of the method: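 Uninfected MT-4 cells, 1 × 10⁴ per well in RPMI with 10% FCS, with serial compound dilutions from a DMSO stock. Incubated 4 days at 37 °C, run in parallel with the anti-HIV assay. Viable cells counted by MTT; reported as CC50.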

[8] = system: thymidylate synthase (Lactobacillus casei)
[9] = system: thymidylate synthase (Cryptococcus neoformans)
[10] = system: thymidylate synthase (Pneumocystis carinii)
[11] = target: Thymidylate synthase (Homo sapiens) (UniProt P04818)
Chain of Thymidylate synthase (Homo sapiens) (P04818 2-313 limits assumed): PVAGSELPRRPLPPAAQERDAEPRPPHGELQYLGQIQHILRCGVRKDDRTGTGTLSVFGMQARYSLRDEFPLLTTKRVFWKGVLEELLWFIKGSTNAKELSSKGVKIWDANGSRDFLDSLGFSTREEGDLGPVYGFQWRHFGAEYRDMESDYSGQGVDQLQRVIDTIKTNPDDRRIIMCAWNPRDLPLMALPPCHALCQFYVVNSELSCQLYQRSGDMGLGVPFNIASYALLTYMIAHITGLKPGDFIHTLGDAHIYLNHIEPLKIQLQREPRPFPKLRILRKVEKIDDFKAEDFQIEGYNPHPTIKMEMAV

[12] = target: T1, Thymidylate synthase (Lactobacillus casei) (UniProt P00469); test: Compound was evaluated for the percentage inhibition against Lactobacillus casei Thymidylate synthase (LcTS) at 27 uM; conditions: Lacticaseibacillus casei
T1 sequence (whole entry): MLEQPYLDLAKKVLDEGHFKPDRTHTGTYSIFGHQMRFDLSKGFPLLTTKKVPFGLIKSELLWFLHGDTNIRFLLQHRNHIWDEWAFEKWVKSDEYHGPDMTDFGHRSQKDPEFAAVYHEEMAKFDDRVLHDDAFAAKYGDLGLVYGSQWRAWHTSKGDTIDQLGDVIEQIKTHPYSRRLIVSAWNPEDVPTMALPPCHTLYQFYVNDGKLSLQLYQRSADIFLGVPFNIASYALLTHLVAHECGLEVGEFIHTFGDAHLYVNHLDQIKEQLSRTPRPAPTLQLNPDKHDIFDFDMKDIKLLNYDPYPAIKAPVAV
Summary of the method: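 Single concentration 27 µM, initial TS rates measured with and without inhibitor; IF = Vii/Vi. Purified L. casei TS, TES 50 mM pH 7.4 buffer with MgCl2, formaldehyde, EDTA, 2-mercaptoethanol; dUMP 120 µM, folate 60 µM, 20 °C. Read-out is absorbance rise at 340 nm. At least three determinations, each within 10% of the mean.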

[13] = target: T1, Thymidylate synthase (Lactobacillus casei); conditions: Lacticaseibacillus casei

Compound	MGC [1] [µM]	MIC [2] [µM]	MGC [3] [µM]	MIC [4] [µM]	SI [5]	MIC [6] [µM]	CC50 [7] [µM]	IF [8]	IF [9]	IF [10]	IF [11]	inhibition [12] [%]	IF [13]
O=C1OC(c2ccc(O)cc2)(c2ccc(O)c3ccccc23)c2ccccc21 (stereo not drawn)	34	8 (≈ 2.95 µg/mL)	54	17 (≈ 6.26 µg/mL)	6.7	> 54	54	0.529	0.389	0.498	0.172	–	–
O=C1OC(c2ccc(O)c(Cl)c2)(c2ccc(O)c(Cl)c2)c2ccccc21	32	32 (≈ 12.4 µg/mL)	64	32 (≈ 12.4 µg/mL)	2.4	> 77	77	0.47	0.704	0.725	0.67	–	–
O=C1OC(O)(c2ccc(O)c(Cl)c2)c2ccc([N+](=O)[O-])c3cccc1c23 (stereo not drawn)	8	8 (≈ 2.97 µg/mL)	17	4 (≈ 1.49 µg/mL)	8.24	> 66	66	0.086	< 0.04	0.418	1	–	–
O=C1OC(O)(c2ccccc2O)c2cccc3cccc1c23 (stereo not drawn)	263	171 (≈ 50 µg/mL)	–	> 263	1.5	18.7 (≈ 5.47 µg/mL)	263	0.781	0.576	0.151	0.957	–	–
COc1ccc(C2(c3ccc(OC)cc3)OC(=O)c3cccc4cccc2c34)cc1	–	> 21	–	> 21	–	> 21	21	0.624	0.836	0.749	1	47	–
O=C1OC(c2ccc(O)cc2)(c2ccc(O)cc2)c2ccc3c4c(ccc1c24)CC3	32	16 (≈ 6.31 µg/mL)	32	16 (≈ 6.31 µg/mL)	3.3	> 53	53	0.409	0.344	0.344	0.475	–	–
O=C1OC(c2ccc(O)cc2)(c2ccc(O)cc2)c2cccc3cccc1c23	34	17 (≈ 6.26 µg/mL)	41	34 (≈ 12.5 µg/mL)	–	> 41	41	–	–	–	0.272	–	–
O=C1OC(c2ccc(O)cc2)(c2ccc(O)cc2)c2ccc(Cl)c3cccc1c23.O=C1OC(c2ccc(O)cc2)(c2ccc(O)cc2)c2cccc3c(Cl)ccc1c23	8	8	16	8	–	> 69	69	–	–	–	0.438	–	–
O=C1OC(c2ccc(O)cc2)(c2ccc(O)cc2)c2ccc([N+](=O)[O-])c3cccc1c23	–	> 41	30	15 (≈ 6.2 µg/mL)	–	> 41	41	–	–	–	0.424	–	–
O=C1OC(c2ccc(O)cc2)(c2ccc(O)cc2)c2cc3ccccc3cc21	34	34 (≈ 12.5 µg/mL)	68	17 (≈ 6.26 µg/mL)	2.3	> 79	79	0.247	0.215	0.459	0.594	–	–
O=C1OC(c2ccc(O)c(F)c2)(c2ccc(O)c(F)c2)c2cc3ccccc3cc21	15	15 (≈ 6.07 µg/mL)	30	15 (≈ 6.07 µg/mL)	6.2	> 94	94	0.298	0.507	0.582	0.521	–	–
O=C1OC(c2ccc(O)c(Cl)c2)(c2ccc(O)c(Cl)c2)c2cccc3cccc1c23	3.5	1.8 (≈ 0.787 µg/mL)	14	7 (≈ 3.06 µg/mL)	–	9.37 (≈ 4.1 µg/mL)	46	–	–	–	0.814	–	–
O=C1OC(c2ccc(O)cc2)(c2ccc(O)cc2)c2ccccc21 [PHENOLPHTHALEIN]	58	38 (≈ 12.1 µg/mL)	–	> 58	–	> 58	58	–	–	–	0.182	–	0.444
O=C1OC(c2ccc(O)c(Cl)c2)(c2ccc(O)c(Cl)c2)c2cc3ccccc3cc21	6.2	3.1 (≈ 1.36 µg/mL)	6.2	3.1 (≈ 1.36 µg/mL)	39.6	> 200	120	0.093	–	–	0.103	–	–
O=C1OC(c2ccc(O)c(Cl)c2)(c2ccc(O)c(Cl)c2)c2ccc(Br)c3cccc1c23.O=C1OC(c2ccc(O)c(Cl)c2)(c2ccc(O)c(Cl)c2)c2cccc3c(Br)ccc1c23	3.1	3.1	12.5	3.1	49.6	> 200	154	0.36	–	–	1	–	–
O=C1OC(c2ccc(O)cc2)(c2ccc(O)cc2)c2ccc(Br)c3cccc1c23.O=C1OC(c2ccc(O)cc2)(c2ccc(O)cc2)c2cccc3c(Br)ccc1c23	28	7	28	7	10.8	37.5	76	0.112	0.243	0.536	0.453	–	–
O=C1OC(c2ccc(O)c(F)c2)(c2ccc(O)c(F)c2)c2cccc3cccc1c23	25	25 (≈ 10.1 µg/mL)	50	25 (≈ 10.1 µg/mL)	–	> 200	117	–	–	–	1	–	–
Cc1ccc(C(C)C)c(O)c1C1(O)OC(=O)c2cccc3cccc1c23 (stereo not drawn)	>89	72 (≈ 25.1 µg/mL)	–	> 89	–	> 89	89	–	–	–	1	–	–
O=C1OC(c2ccc(O)c(Cl)c2)(c2ccc(O)c(Cl)c2)c2ccc(Cl)c3cccc1c23.O=C1OC(c2ccc(O)c(Cl)c2)(c2ccc(O)c(Cl)c2)c2cccc3c(Cl)ccc1c23	1.6	1.6	3	3	–	9.37	63	–	–	–	1	–	–
